Reference: ChEMBL document CHEMBL4004866, “6-Benzylidene-2-[4-(pyridin-3-ylcarboxy)benzylidene]cyclohexanones: A novel cluster of tumour-selective cytotoxins” (Bioorg Med Chem Lett, 2017)
Activity calls are given as the source filed them. The rule behind the calls is not given here.

Experiments:
[1] = Selectivity index, ratio of CC50 for human HPC to CC50 for human HSC4 cells
[2] = Selectivity index, ratio of CC50 for HPLF to CC50 for human HSC4 cells
[3] = Selectivity index, ratio of CC50 for HGF to CC50 for human HSC4 cells
[4] = tested on: HSC-2; assay: Cytotoxicity against human HSC2 cells after 48 hrs by MTT assay; format: functional; conditions: HSC-2, 48 h
[5] = tested on: HSC-3; assay: Cytotoxicity against human HSC3 cells after 48 hrs by MTT assay; format: functional; conditions: HSC-3, 48 h
[6] = Cytotoxicity against human HPC after 48 hrs by MTT assay; format: cell-based; conditions: HPC cells
Method in brief: (§1)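 Nonmalignant human cells were exposed to compounds for 48 h at 37 °C. CC50 was taken as the concentration cytotoxic to 50% of cells.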

[7] = Selectivity index, ratio of CC50 for HGF to CC50 for human HSC3 cells; conditions: pooled result: one value given for 3 cell lines, strains, targets or settings
[8] = Toxicity in ip dosed mouse; format: organism-based; conditions: in vivo
Method in brief: (§2)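 Mice were given compound intraperitoneally at 30, 100 and 300 mg/kg. Animals were checked for survival and neurological deficit at 0.5 and 4 h after dosing.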

[9] = Cytotoxicity against HGF after 48 hrs by MTT assay; format: cell-based; conditions: human, HGF cells; method in brief: as §1
[10] = Cytotoxicity against HPLF after 48 hrs by MTT assay; format: cell-based; conditions: human, HPLF cells; method in brief: as §1
[11] = tested on: HSC-4; assay: Cytotoxicity against human HSC4 cells after 48 hrs by MTT assay; format: functional; conditions: HSC-4, 48 h
[12] = Selectivity index, ratio of CC50 for HGF to CC50 for human HSC2 cells; conditions: pooled result: one value given for 3 cell lines, strains, targets or settings
[13] = Selectivity index, ratio of CC50 for HGF to CC50 for human HL60 cells; conditions: pooled result: one value given for 3 cell lines, strains, targets or settings
[14] = tested on: HL-60; assay: Cytotoxicity against human HL60 cells after 48 hrs by MTT assay; format: functional; conditions: HL-60, 48 h
[15] = tested on: CCRF-CEM; assay: Cytotoxicity against human CEM cells assessed as growth inhibition after 72 hrs by coulter counter method; format: functional, cell-based
[16] = tested on: L1210; assay: Cytotoxicity against mouse L1210 cells assessed as growth inhibition after 48 hrs by coulter counter method; format: functional, cell-based; conditions: L1210, 48 h
[17] = Cytotoxicity against human Molt4/C8 cells assessed as growth inhibition after 72 hrs by coulter counter method; format: functional, cell-based; conditions: Molt4/C8, 72 h
[18] = tested on: Mus musculus; assay: Toxicity in mouse assessed as mortality at 30 to 300 mg/kg, ip after 0.5 to 4 hrs; format: organism-based; conditions: in vivo; method in brief: as §2
[19] = tested on: Rattus norvegicus; assay: Toxicity in rat assessed as overt toxicity at 30 mg/kg, po after 0.25 to 4 hrs; format: organism-based; conditions: in vivo
Method in brief: (§3)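 Rats received a single oral dose and were examined for overt toxicity at 0.25, 0.5, 1, 2 and 4 h.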

[20] = tested on: HSC-2; assay: Cell cycle arrest in human HSC2 cells assessed as accumulation at G2/M phase at 7 uM after 24 hrs by propidium iodide staining-based method (reference value: 11%); format: functional
[21] = tested on: Mus musculus; assay: Neurotoxicity in mouse at 300 mg/kg, ip after 0.5 hrs; format: toxicity, organism-based; conditions: in vivo
Method in brief: (§4)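 Mice received intraperitoneal doses of 30, 100 and 300 mg/kg. Animals were scored for survival and neurological deficit at 0.5 and 4 h after dosing.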

[22] = tested on: HSC-2; assay: Cell cycle arrest in human HSC2 cells assessed as accumulation at S phase at 7 uM after 24 hrs by propidium iodide staining-based method (reference value: 13%); format: functional
[23] = Chemical stability in pH 7.4 buffer/dimethylsulfoxide after 48 hrs by 1H NMR method; format: physicochemical; conditions: pH 7.4, 48 h
Method in brief: (§5)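 Compound solutions were incubated for 48 h at 37 °C, the same time and temperature as the in vitro assays, and checked for hydrolysis to the corresponding phenol.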

[24] = tested on: Rattus norvegicus; assay: Toxicity in rat assessed as overt toxicity at 50 mg/kg, po after 0.25 to 4 hrs; format: organism-based; conditions: in vivo; method in brief: as §3
[25] = tested on: HSC-2; assay: Cell cycle arrest in human HSC2 cells assessed as accumulation at G0/G1 phase at 7 uM after 24 hrs by propidium iodide staining-based method (reference value: 73%); format: functional
[26] = Chemical stability in deuterium oxide/deuterated dimethylsulfoxide after 48 hrs by 1H NMR method; format: physicochemical; method in brief: as §5
[27] = tested on: HSC-3; assay: Induction of apoptosis in human HSC3 cells assessed as PARP1 cleavage at 7 uM after 24 hrs by chemiluminescence method; format: functional, cell-based
[28] = tested on: Serum; assay: Drug metabolism in rat serum/dimethylsulfoxide assessed as 6-benzylidene-2-(4-hydroxybenzylidene)cyclohexanone formation after 48 hrs by 1H NMR method; format: ADME, cell-free; method in brief: as §5
[29] = tested on: HSC-2; assay: Induction of apoptosis in human HSC2 cells assessed as PARP1 cleavage at 7 uM after 24 hrs by chemiluminescence method; format: functional, cell-based
[30] = tested on: Mus musculus; assay: Neurotoxicity in mouse at 300 mg/kg, ip after 4 hrs; format: toxicity, organism-based; conditions: in vivo; method in brief: as §4

SMILES | Selectivity Index [1] | Selectivity Index [2] | Selectivity Index [3] | CC50 [4] [µM] | CC50 [5] [µM] | CC50 at 48 h [6] [µM] | Selectivity Index [7] | CC50 at 48 h [9] [µM] | CC50 at 48 h [10] [µM] | CC50 [11] [µM] | Selectivity Index [12] | Selectivity Index [13] | CC50 [14] [µM] | IC50 [15] [µM] | IC50 [16] [µM] | IC50 [17] [µM] | Activity [18] | further results
N[C@@H](Cc1ccc(N(CCCl)CCCl)cc1)C(=O)O [MELPHALAN] | 1.46 | 1.46 | 1.46 | 12 | 46 | 37 | 1.46 | 73 | 92 | 46 | 5.61 | 75.6 | 0.89 | – | – | – | – | LD50 [8]: 21.7 mg/kg
Cc1ccc(/C=C2\CCC/C(=C\c3ccc(OC(=O)c4ccccc4)cc3)C2=O)cc1 | – | – | – | – | – | – | – | – | – | – | – | – | – | 10.6 | 37.9 | 5.7 | Non-Toxic | –
Cc1ccc(/C=C2\CCC/C(=C\c3ccc(OC(=O)c4cccnc4)cc3)C2=O)cc1 | >1.93 | >1.93 | >1.93 | 90.3 | 98 | > 200 | >1.86 | 184 | 163 | 94.3 | >2.02 | >95.8 | 1.9 | 9.49 | 12.8 | 2.88 | Non-Toxic | Activity [19]: Non-Toxic
O=C(O)c1cccnc1 [NIACIN] | 1 | 1 | 1 | > 200 | > 200 | > 200 | 1 | > 200 | > 200 | > 200 | 1 | 1 | > 200 | > 500 | > 500 | > 500 | – | –
COc1ccc(/C=C2\CCC/C(=C\c3ccc(OC(=O)c4cccnc4)cc3)C2=O)cc1 | >8.81 | >8.81 | >8.81 | 30.3 | 16 | > 200 | >12.5 | > 200 | > 200 | 22.7 | >6.6 | >87 | 2.3 | 9.85 | 7.63 | 1.19 | Non-Toxic | –
O=C1/C(=C/c2ccc(Cl)cc2)CCC/C1=C\c1ccc(OC(=O)c2cccnc2)cc1 | 4.67 | 4.67 | 4.67 | 30.5 | 33.7 | 179 | 5.16 | 190 | 154 | 37.3 | 5.71 | 16.6 | 10.5 | 17.4 | 29.6 | 7.89 | Non-Toxic | –
O=C1/C(=C/c2ccc(O)cc2)CCC/C1=C\c1ccc(Cl)cc1 | – | – | – | – | – | – | – | – | – | – | – | – | – | 2.69 | 6.44 | 4.9 | – | –
O=C1/C(=C/c2ccccc2)CCC/C1=C\c1ccc(OC(=O)c2cccnc2)cc1 | 6.67 | 6.67 | 6.67 | 12.5 | 17.7 | 142 | 5.99 | 116 | 60 | 15.9 | 8.48 | 70.7 | 1.5 | 7.3 | 8.71 | 1.62 | Non-Toxic | Activity [20]: 1.5%; Activity [21]: Toxic; Activity [22]: 9.7%; Stability [23]: Stable; Activity [24]: Non-Toxic; Activity [25]: 86%; Stability [26]: Stable; Activity [27]: inactive; Drug metabolism [28]: Metabolite_Notdetected; Activity [29]: Active; Activity [30]: Non-Toxic
O=C1/C(=C/c2ccc(O)cc2)CCC/C1=C\c1ccc(O)cc1 | – | – | – | – | – | – | – | – | – | – | – | – | – | 6.84 | 13.5 | 5.52 | – | –
O=C1/C(=C/c2ccc(OC(=O)c3cccnc3)cc2)CCC/C1=C\c1ccc(OC(=O)c2cccnc2)cc1 | – | – | – | – | – | – | – | – | – | – | – | – | – | 169 | 213 | 22.6 | Non-Toxic | –
O=C1/C(=C/c2ccccc2)CCC/C1=C\c1ccc(O)cc1 | – | – | – | – | – | – | – | – | – | – | – | – | – | 5.82 | 7.32 | 5.17 | – | –
O=C1/C(=C/c2ccc(OC(=O)c3cccnc3)cc2)CCC/C1=C\c1ccc([N+](=O)[O-])cc1 | 1 | 1 | 1 | 112 | > 200 | > 200 | 1 | > 200 | > 200 | > 200 | >1.79 | 1 | > 200 | 48.1 | 61.1 | 38.1 | Non-Toxic | –
O=C1/C(=C/c2ccccc2)CCC/C1=C\c1ccc(OC(=O)c2ccccc2)cc1 | – | – | – | – | – | – | – | – | – | – | – | – | – | 40.4 | 46.7 | 10.4 | Non-Toxic | –
Cc1ccc(/C=C2\CCC/C(=C\c3ccc(O)cc3)C2=O)cc1 | – | – | – | – | – | – | – | – | – | – | – | – | – | 4.31 | 7.41 | 5.22 | – | –
COc1ccc(/C=C2\CCC/C(=C\c3ccc(O)cc3)C2=O)cc1 | – | – | – | – | – | – | – | – | – | – | – | – | – | 5.68 | 6.85 | 4.18 | – | –
